Reference: paper PMC4002123 (Journal of Medicinal Chemistry, 2014)
“Also recorded” adds a separate entry of the source.

Key:
MDA-MB-231 cells [1] = assay: Antiproliferative assay; format: cell-based, human; details: read-out: growth inhibition IC50, MDA-MB-231; MDA-MB-231, 72 h
Procedure, shortened: (§1)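 Seeded at 5 × 10^3 cells/well and grown 24 h. Medium then replaced with fresh medium holding test compound at a range of concentrations; DMSO below 0.25%. Incubated at 37 °C for 72 h. Resazurin added for 2 h, then fluorescence read at ex 560 / em 590 nm.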

HeLa cells [2] = assay: Antiproliferative assay; format: cell-based, human; details: read-out: growth inhibition IC50, HeLa, 72 h
Procedure, shortened: as §1

A549 cells = assay: Antiproliferative assay; format: cell-based, human; details: read-out: growth inhibition IC50, A549; A549, 72 h
Procedure, shortened: as §1

[3] = Mouse plasma concentrations after single oral dose; format: in vivo; details: mice, single oral dose 5 mg/kg
Procedure, shortened: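 Female C57BL/6 mice dosed once by oral gavage at 5 mg/kg, test compound dissolved in ethanol and given in PBS. Blood drawn from orbital sinus at 1, 3, 6 and 24 h after dosing. Each group of mice sampled only once.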

bovine brain tubulin = assay: Tubulin polymerization assay in vitro; format: biochemical; details: compared to vehicle
[4] = test system: chick embryo chorioallantoic membrane; assay: Chick embryo chorioallantoic membrane; format: in vivo; details: collagen plug with bFGF + VEGF (BV), scored 4 days after treatment
Procedure, shortened: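 Fertilized chick eggs incubated 3 days at 37.5 °C, then shell-free in covered weighboats for 10 more days. Collagen onplants (2.1 mg/mL rat tail collagen, 10 ng/plug bFGF, 30 ng/plug VEGF) with or without test compound placed on CAM over nylon mesh; four per egg, at least three eggs. After 4 days, plugs on surviving embryos imaged and scored blind 0–3; means ± SEM.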

MDA-MB-231 cells [5] = assay: Immunofluorescence of interphase microtubules, MDA-MB-231; format: cell-based, human; details: 1 μM, 24 h
Procedure, shortened: (§2)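 Cells grown on chamber slides and exposed to DMSO vehicle or test compound, then fixed in 3.7% formaldehyde and permeabilised for 4 min with 0.1% Triton X-100 in PBS. Blocked 1 h in PBS/1% BSA with calf serum. Stained with mouse anti-β-tubulin (1:200), then Alexa 488 goat anti-mouse (1:200) for 2 h at room temperature. Imaged by fluorescence microscopy.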

HeLa cells [6] = assay: Immunofluorescence of interphase microtubules, HeLa; format: cell-based, human; details: 1 μM, 24 h
Procedure, shortened: as §2

[7] = test system: colchicine binding site of tubulin; assay: Competitive LC-MS/MS binding assay, colchicine binding site; details: colchicine 1.2 μM, tubulin 1.3 mg/mL, 37 °C, 1 h; highest value reached

IC50 (MDA-MB-231 cells [1]) [nM] | IC50 (HeLa cells [2]) [nM] | IC50 (A549 cells) [nM] | peak plasma concentration [3] | plasma concentration at 6 h [3] | plasma concentration at 24 h [3] | relative binding capacity, % of colchicine binding [7] [%] | Molecule | inhibition of tubulin polymerization (bovine brain tubulin; compound at 1 μM) | inhibition of tubulin polymerization (bovine brain tubulin; compound at 10 μM) | inhibition of new vessel growth (angiogenesis score, scale 0-3) [4] | effect on interphase microtubule network (MDA-MB-231 cells [5]) | effect on interphase microtubule network (HeLa cells [6])
34 ± 4 | 34 ± 2 | 330 ± 10 | – | – | – | – | 2-(2,4-Dimethoxyphenyl)-6-(2,5-dimethoxyphenyl)pyridine [4m] | – | – | – | – | –
69 ± 2.8 | 4.7 ± 0.9 | 2640 ± 380 | lower peak concentrations than CA-4 | – | – | – | 2-Methoxy-5-(6-(3,4,5-trimethoxyphenyl)pyridine-2-yl)phenol [4t] | failed to inhibit tubulin polymerization | 32% | inhibition of new vessel growth; also recorded: scored significantly lower than the positive control (BV) | – | –
> 100000 | > 25000 | > 100000 | – | – | – | – | 5-Bromo-2-(2,4-dimethoxyphenyl)pyridine [2f] | – | – | – | – | –
12050 ± 20 | 14000 ± 300 | > 25000 | – | – | – | – | 5-Bromo-2-(3,4,5-trimethoxyphenyl)pyridine [2e] | – | – | – | – | –
– | – | – | lower peak concentrations than CA-4 | – | – | – | COc1ccc(-c2cccc(-c3ccc(OC)cc3OC)n2)cc1 [4h, 2-(2,4-Dimethoxyphenyl)-6-(4-methoxyphenyl)pyridine] | failed to inhibit tubulin polymerization | remained ineffective against tubulin polymerization | inhibition of new vessel growth | dramatic reduction of the interphase microtubule network | dramatic reduction of the interphase microtubule network
– | – | – | – | dropping rapidly | below detection limit | – | COc1ccc(-c2cccc(-c3ccc(OC)c(O)c3)n2)c(OC)c1 [4s, 5-(6-(2,4-Dimethoxyphenyl)pyridine-2-yl)-2-methoxyphenol] | failed to inhibit tubulin polymerization | – | inhibition of new vessel growth; also recorded: scored significantly lower than the positive control (BV) | – | –
– | – | – | – | no longer detectable | no longer detectable | 78 | COc1ccc(/C=C\c2cc(OC)c(OC)c(OC)c2)cc1O [CA-4, Combretastatin-A4, reference compound] | – | nearly completely blocked tubulin polymerization | inhibition of new vessel growth | very similar loss of the microtubule network | very similar loss of the microtubule network
